According to ChEMBL document CHEMBL1144988, “Stereoselective preparation of N-[(R,R)-(E)-1-(3,4-dichlorobenzyl)-3- (2-oxoazepan-3-yl)carbamoyl]allyl-N-methyl-3,5-bis(trifluoromethyl)benzamide, a potent and orally active dual neurokinin NK(1)/NK(2) receptor antagonist” (J Med Chem, 2003):
“And” between values parts separate entries of the source, which are not always exact repeats. Identical values can stand only once.

Key:
Substance-P receptor [1] = target: Substance-P receptor (Homo sapiens, UniProt P25103); test: In vitro binding affinity towards Human Tachykinin receptor 1
Outline: (§1)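 Membranes from CHO cells expressing cloned human NK1 receptor, incubated with 3H-[Sar9,Met(O2)11]SP (0.5 nM final) in 20 mM HEPES, 1 mM MnCl2, pH 7.4, for 60 min at 28 °C. Nonspecific binding was defined with Sar9SP. Bound radioactivity was collected by filtration, washed with ice-cold 50 mM Tris pH 7.4, then counted by scintillation.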

Substance-K receptor [2] = target: T1, Substance-K receptor (Homo sapiens, UniProt P21452); test: In vitro binding affinity towards Human Tachykinin receptor 2
T1 sequence (P21452 whole entry): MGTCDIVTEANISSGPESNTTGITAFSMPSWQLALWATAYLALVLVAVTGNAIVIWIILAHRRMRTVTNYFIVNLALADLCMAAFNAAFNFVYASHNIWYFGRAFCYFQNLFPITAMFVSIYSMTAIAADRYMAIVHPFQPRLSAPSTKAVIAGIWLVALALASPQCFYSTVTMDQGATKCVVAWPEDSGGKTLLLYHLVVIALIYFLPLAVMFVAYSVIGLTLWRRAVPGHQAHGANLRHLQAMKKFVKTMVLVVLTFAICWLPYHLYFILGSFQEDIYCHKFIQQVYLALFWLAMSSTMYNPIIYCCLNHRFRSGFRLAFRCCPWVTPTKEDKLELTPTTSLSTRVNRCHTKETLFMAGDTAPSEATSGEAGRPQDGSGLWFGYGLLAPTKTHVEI
Outline: as §1, with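 “NK2” for “NK1”, “125I-neurokinin A (1.4” for “3H-[Sar9,Met(O2)11]SP (0.5”, “NKA.” for “Sar9SP.”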

[3] = Bioavailability in guinea pig (dose 10 mg/kg p.o.); format: ADME, organism-based, Cavia porcellus; conditions: in vivo, po
Outline: (§2)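 Guinea pigs given a single oral dose of 10 mg/kg (n = 7) as a microemulsion (2% DMSO/20% Sandimmon placebo/78% saline) or as a cremophor/2% DMSO formulation. Food was withdrawn up to 18 h predose, and animals carried heparin-flushed cannulas. Blood was sampled at 60, 120, 240, 360, 480, 720 and 1440 min. The read-outs were t1/2, Cmax, AUC0–24h and bioavailability.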

[4] = Area Under the concentration-time curve from zero time to 24 hr in guinea pig when given at a dose of 10 mg/kg perorally (Microemulsion); format: ADME, organism-based, Cavia porcellus; parameters: time < 24 hr, dose 10 mg/kg, route oral; conditions: in vivo, po; outline: as §2
[5] = Area Under the concentration-time curve from zero time to 24 hr in guinea pig when given at a dose of 10 mg/kg perorally (cremophor); format: ADME, organism-based, Cavia porcellus; parameters: time < 24 hr, dose 10 mg/kg, route oral; conditions: in vivo, po; outline: as §2
[6] = Area Under the concentration-time curve from zero time to 24 hr in guinea pig when given at a dose of 3 mg/kg intravenously; format: ADME, organism-based, Cavia porcellus; parameters: time < 24 hr, dose 3 mg/kg, route intravenous; conditions: in vivo, iv
Outline: (§3)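 Guinea pigs given 3 mg/kg iv via the jugular vein (n = 6) in a cremophor formulation, with cannulas flushed with heparinized saline. Blood was sampled at 5, 30, 60, 120, 240, 360, 720 and 1440 min. The read-outs were terminal elimination half-life and AUC0–24h.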

[7] = (§4) Half life period in guinea pig when given at a dose of 10 mg/kg perorally; format: ADME, organism-based, Cavia porcellus; parameters: dose 10 mg/kg, route oral; conditions: in vivo, po; outline: as §2
Cavia porcellus [8] = test: as §4; format: ADME, organism-based; parameters: dose 10 mg/kg, route oral; conditions: in vivo, po; outline: as §2
[9] = Half life period in guinea pig when given at a dose of 3 mg/kg intravenously; format: ADME, organism-based, Cavia porcellus; parameters: dose 3 mg/kg, route intravenous; conditions: in vivo, iv; outline: as §3
[10] = (§5) Plasma concentration in Blood of guinea pig when given at a dose of 10 mg/kg perorally; format: ADME, organism-based, Cavia porcellus; parameters: dose 10 mg/kg, route oral; conditions: plasma, po; outline: as §2
Cavia porcellus [11] = test: as §5; format: ADME, organism-based; parameters: dose 10 mg/kg, route oral; conditions: in vivo, po; outline: as §2
Substance-P receptor [12] = target: Substance-P receptor (Cavia porcellus, UniProt P30547); test: In vitro relative antagonist potency towards guinea pig Tachykinin receptor 1; format: functional; conditions: read-out: pA2 (converted)
Substance-K receptor [13] = target: T2, Substance-K receptor (Cavia porcellus, UniProt Q64077); test: In vitro relative antagonist potency towards guinea pig Tachykinin receptor 2; format: functional; conditions: read-out: pA2 (converted)
T2 sequence (Q64077 whole entry): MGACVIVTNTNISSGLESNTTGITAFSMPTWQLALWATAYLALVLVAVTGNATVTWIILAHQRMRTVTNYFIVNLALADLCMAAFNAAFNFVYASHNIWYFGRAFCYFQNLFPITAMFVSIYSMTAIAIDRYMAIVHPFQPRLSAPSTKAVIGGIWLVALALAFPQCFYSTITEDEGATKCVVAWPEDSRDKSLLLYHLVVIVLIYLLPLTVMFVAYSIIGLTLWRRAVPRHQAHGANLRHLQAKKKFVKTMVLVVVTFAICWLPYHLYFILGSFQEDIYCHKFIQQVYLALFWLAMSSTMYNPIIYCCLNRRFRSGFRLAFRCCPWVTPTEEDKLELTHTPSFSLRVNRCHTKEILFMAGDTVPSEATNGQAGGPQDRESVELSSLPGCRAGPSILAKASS

Saimiri sciureus [14] = test: In vivo Effective peroral dose which inhibits Beta-ala8-Neurokinin A induced bronchoconstriction (dynamic compliance) in squirrel monkey; conditions: in Primates, po
Saimiri sciureus [15] = test: In vivo Effective peroral dose which inhibits Beta-ala8-Neurokinin A induced bronchoconstriction (airways resistance) in squirrel monkey; conditions: in Primates, po

Substance-P receptor (Homo sapiens, UniProt P25103), sequence (P25103 whole entry): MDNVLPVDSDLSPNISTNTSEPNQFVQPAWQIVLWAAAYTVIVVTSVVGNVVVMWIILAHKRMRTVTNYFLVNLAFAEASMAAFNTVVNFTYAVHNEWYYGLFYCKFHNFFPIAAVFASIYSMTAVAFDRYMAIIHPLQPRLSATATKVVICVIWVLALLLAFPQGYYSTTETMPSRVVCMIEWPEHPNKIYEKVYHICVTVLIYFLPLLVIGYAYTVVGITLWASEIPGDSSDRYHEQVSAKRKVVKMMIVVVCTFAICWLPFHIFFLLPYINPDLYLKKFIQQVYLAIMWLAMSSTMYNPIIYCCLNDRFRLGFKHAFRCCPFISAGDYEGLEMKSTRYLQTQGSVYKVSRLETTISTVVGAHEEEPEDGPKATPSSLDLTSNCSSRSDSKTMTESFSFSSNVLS
Substance-P receptor (Cavia porcellus, UniProt P30547), sequence (P30547 whole entry): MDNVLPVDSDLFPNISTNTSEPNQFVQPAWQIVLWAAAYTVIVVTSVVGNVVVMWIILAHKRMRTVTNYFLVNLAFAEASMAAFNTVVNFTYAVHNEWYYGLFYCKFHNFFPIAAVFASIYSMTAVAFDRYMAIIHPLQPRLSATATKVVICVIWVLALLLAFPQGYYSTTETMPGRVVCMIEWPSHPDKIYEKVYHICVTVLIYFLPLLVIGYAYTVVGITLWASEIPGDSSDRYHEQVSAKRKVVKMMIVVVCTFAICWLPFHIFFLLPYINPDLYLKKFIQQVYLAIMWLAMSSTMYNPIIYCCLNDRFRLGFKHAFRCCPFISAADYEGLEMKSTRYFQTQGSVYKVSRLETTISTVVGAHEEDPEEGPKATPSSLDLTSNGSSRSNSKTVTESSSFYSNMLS

Ki (Substance-P receptor [1]) [nM] | Ki (Substance-K receptor [2]) [nM] | F [3] | AUC at 24 h [4] [ng·h/mL] | AUC at 24 h [5] [ng·h/mL] | AUC at 24 h [6] [ng·h/mL] | half-life [7] [h] | T1/2 (Cavia porcellus [8]) [h] | half-life [9] [h] | Cmax [10] [ng/mL] | Cmax (Cavia porcellus [11]) [ng/mL] | Kb (Substance-P receptor [12]) [nM] | Kb (Substance-K receptor [13]) [nM] | SMILES | ED50 (Saimiri sciureus [14]) [mg/kg] | ED50 (Saimiri sciureus [15]) [mg/kg]
18.2 | 182 | – | – | – | – | – | – | – | – | – | – | – | CN(C(=O)c1cc(C(F)(F)F)cc(C(F)(F)F)c1)[C@H](/C=C/C(=O)N[C@H]1CCCCNC1=O)Cc1ccc(Cl)c(Cl)c1 | – | –
0.832 | 457 | – | – | – | – | – | – | – | – | – | – | – | CN(C(=O)c1cc(C(F)(F)F)cc(C(F)(F)F)c1)[C@H](/C=C/C(=O)N[C@@H]1CCCCNC1=O)Cc1ccc(Cl)c(Cl)c1 | – | –
8.71 | 102 | – | – | – | – | – | – | – | – | – | – | – | CN(C(=O)c1cc(C(F)(F)F)cc(C(F)(F)F)c1)[C@@H](/C=C/C(=O)N[C@H]1CCCCNC1=O)Cc1ccc(Cl)c(Cl)c1 | – | –
4.17 | 9.55 | 41% and 17.4% | 6380 | 2710 | 4690 | 3.8 | 5.4 | 4.2 | 600 | 415 | 11.7 | 53.7 | CN(C(=O)c1cc(C(F)(F)F)cc(C(F)(F)F)c1)[C@@H](/C=C/C(=O)N[C@@H]1CCCCNC1=O)Cc1ccc(Cl)c(Cl)c1 [DNK333] | 2.8 | 1
